Read-outs that look alike come from different tables or passages of the source.
Experiments:
[1] = molecular target: KATP channel (Rattus norvegicus, UniProt P70673); experiment: KATP channel, inside-out patches from adult rat ventricular cells; type: cell-based
Summary of the method: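 KATP channels that appeared on forming inside-out patches were tested with 5 μM arachidonic acid on the cytoplasmic side. In some patches channels were first allowed to run down, then briefly exposed to 3 mM ATP to reactivate them before fatty acid was applied. Recordings were at 24–26°C; 2 μM was also tested (n = 3).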

[2] = molecular target: T1, KACh channel (Rattus norvegicus, UniProt P48548+P63251); type: cell-based; details: for inhibition of ATP-dependent gating, extracellular application: 5 μM in the pipette solution (extracellular), after 5 min, n = 4 each; for Hill coefficient of inhibition: ATP-modified KACh channels, inside-out
T1 sequence (P63251 1-501): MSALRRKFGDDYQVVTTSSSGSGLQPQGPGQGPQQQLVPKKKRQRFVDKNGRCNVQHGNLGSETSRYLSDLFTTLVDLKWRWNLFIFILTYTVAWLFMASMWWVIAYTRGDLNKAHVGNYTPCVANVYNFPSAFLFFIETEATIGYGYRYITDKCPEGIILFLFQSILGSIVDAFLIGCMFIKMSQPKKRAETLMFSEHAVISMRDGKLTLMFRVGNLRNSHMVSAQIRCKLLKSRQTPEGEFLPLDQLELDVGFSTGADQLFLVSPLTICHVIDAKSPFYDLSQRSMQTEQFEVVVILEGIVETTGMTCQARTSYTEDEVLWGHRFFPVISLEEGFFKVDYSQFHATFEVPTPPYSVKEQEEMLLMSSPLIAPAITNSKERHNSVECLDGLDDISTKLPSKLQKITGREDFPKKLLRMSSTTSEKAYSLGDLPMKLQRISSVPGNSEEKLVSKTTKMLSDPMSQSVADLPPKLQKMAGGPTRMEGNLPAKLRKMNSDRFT
T1 sequence (P48548 1-419): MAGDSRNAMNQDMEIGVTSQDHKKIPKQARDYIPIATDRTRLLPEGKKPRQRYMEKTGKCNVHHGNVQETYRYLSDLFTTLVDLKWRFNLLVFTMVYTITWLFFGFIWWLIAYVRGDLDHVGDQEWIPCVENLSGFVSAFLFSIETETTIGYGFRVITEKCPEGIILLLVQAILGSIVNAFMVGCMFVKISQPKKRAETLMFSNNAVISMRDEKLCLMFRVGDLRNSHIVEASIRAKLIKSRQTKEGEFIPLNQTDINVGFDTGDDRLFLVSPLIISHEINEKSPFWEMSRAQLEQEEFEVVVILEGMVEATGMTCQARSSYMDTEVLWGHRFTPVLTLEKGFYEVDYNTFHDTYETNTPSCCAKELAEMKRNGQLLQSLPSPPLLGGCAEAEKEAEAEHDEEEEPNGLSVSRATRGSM

[3] = test system: GIRK1/4; experiment: ATP-dependent gating of GIRK1/4 expressed in Xenopus oocytes, βγ-activated; type: cell-based; details: βγ 50 nM
Summary of the method: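 Xenopus oocytes injected with GIRK1 and GIRK4 cRNA (~0.5 ng/nl) and kept ~2 d at 19°C in Barth's solution. Vitelline membrane was removed before patching. Inside-out patches in 140 mM KCl, pH 7.2. Channel activity and open-time kinetics were assessed with ATP and fatty acid on the cytoplasmic side.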

[4] = molecular target: T1, KACh channel; experiment: βγ-activated KACh channels, atrial inside-out patches; type: cell-based
Summary of the method: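 Atrial inside-out patches at −60 mV in 140 mM KCl, pH 7.2, 24–26°C. Channels were activated by purified bovine βγ subunit applied to the cytoplasmic face. Linoleic or arachidonic acid (2 μM, sonicated into bath solution) was applied first, then 4 mM ATP was added. nPo was compared before and after ATP.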

[5] = test system: K1 channel; experiment: ATP-activated background K1 channel, atrial inside-out patches; type: cell-based, rat
[6] = molecular target: T1, KACh channel; type: cell-based; details: 2 μM fatty acid applied with 30 μM PIP2
[7] = molecular target: T2, KACh channels in hippocampal pyramidal neurons (Rattus norvegicus, UniProt P48550+P63251); experiment: ATP-dependent gating of KACh channel in hippocampal neurons, 5-HT as agonist; type: cell-based; details: 2 μM with 100 μM GTP and 4 mM ATP, 10 μM 5-HT in pipette
T2 sequence (P63251 1-501): T1 sequence (P63251 1-501)
T2 sequence (P48550 1-425): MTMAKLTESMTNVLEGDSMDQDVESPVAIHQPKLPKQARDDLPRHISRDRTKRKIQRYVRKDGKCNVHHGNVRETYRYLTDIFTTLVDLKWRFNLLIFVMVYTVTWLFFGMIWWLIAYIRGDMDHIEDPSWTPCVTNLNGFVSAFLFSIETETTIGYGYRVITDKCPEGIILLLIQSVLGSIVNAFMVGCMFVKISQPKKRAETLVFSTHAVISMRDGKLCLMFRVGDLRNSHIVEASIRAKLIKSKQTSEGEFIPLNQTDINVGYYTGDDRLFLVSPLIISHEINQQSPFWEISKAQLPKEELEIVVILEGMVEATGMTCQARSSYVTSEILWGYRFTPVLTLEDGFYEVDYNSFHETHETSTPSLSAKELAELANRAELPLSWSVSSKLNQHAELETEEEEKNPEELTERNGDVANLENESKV
Summary of the method: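 Pyramidal neurons from the CA3 region of adult rat hippocampus. Slices ~500 μm thick were digested in 0.33 mg/ml trypsin at 30°C, then in DNase I, triturated, and settled onto coverslips. Inside-out patches were activated by 100 μM GTP, then 4 mM ATP was added. Open states were assessed from duration histograms and kinetic-scheme fits with one or two open states.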

[8] = K 1/2 (effect on ATP-dependent gating of KACh channel), atrial inside-out patches, 100 μM GTP and 4 mM ATP, lipid 0.1, 1, 3, 10 and 30 μM, n = 3 each

Chain of KATP channel (P70673 whole entry): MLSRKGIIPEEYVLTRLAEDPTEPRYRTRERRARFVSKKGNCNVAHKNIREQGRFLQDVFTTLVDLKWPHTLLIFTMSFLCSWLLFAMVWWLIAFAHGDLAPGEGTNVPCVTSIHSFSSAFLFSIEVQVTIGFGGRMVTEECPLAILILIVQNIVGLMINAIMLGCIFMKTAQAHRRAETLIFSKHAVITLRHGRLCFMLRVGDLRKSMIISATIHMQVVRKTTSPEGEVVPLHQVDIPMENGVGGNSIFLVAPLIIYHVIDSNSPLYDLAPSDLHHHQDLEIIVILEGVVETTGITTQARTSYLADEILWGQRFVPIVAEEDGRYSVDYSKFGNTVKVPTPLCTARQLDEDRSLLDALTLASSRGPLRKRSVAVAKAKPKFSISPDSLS
Chain of KATP channel (Q63563 whole entry partner): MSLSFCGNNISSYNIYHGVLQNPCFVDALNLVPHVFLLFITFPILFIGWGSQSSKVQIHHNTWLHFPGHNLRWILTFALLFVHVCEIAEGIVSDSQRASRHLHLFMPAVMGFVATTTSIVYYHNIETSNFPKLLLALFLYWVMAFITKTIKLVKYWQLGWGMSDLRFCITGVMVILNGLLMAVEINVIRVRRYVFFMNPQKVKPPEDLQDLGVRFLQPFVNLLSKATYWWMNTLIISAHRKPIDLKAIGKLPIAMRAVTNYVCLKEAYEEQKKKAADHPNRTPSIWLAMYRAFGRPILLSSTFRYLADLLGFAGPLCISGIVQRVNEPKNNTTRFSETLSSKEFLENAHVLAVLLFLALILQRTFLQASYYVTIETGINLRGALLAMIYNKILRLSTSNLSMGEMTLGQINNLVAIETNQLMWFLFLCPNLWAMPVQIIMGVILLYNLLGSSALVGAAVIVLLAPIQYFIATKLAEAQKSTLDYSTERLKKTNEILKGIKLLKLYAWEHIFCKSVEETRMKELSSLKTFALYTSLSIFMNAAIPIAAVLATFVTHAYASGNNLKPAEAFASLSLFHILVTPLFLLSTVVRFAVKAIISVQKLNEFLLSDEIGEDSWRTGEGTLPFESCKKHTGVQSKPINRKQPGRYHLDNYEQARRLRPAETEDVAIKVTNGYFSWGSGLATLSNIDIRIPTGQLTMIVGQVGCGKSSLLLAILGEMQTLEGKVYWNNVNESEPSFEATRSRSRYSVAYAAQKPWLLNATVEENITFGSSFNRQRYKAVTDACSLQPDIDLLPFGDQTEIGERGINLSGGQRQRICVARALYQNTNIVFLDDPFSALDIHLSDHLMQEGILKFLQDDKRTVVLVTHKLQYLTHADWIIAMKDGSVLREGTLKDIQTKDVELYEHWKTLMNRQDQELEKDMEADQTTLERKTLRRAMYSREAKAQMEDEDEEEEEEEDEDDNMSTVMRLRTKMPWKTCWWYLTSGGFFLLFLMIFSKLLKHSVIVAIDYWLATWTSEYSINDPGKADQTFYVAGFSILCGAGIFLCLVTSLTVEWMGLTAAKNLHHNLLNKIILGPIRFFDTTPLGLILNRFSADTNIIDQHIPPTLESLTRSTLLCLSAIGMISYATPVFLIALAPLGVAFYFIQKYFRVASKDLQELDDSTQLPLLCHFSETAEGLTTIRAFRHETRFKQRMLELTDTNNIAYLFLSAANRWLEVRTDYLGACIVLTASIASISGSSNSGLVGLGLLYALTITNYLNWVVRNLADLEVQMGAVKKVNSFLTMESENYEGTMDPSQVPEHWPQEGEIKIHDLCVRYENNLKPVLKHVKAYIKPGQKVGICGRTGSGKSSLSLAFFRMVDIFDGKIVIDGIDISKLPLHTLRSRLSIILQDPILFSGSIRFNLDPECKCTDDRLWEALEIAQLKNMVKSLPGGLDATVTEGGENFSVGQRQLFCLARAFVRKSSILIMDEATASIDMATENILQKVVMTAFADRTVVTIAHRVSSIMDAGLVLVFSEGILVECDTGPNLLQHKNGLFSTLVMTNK

| KATP channel inhibition in the presence of PIP2 ([1]; 5 μM AA with PIP2 present, listed as AA) | inhibition of KATP channels reactivated by ATP after rundown ([1]; brief exposure to 3 mM ATP, n = 4, listed as AA) | inhibition at 2 µM ([1]; read-out: inhibition of KATP channel activity) [%] | KACh open time constant after fatty acid ([2]; 2 μM AA with GTP and 4 mM ATP, atrial patch also containing K1 channel) [ms] | inhibition of ATP-dependent gating, extracellular application [2] | Hill coefficient of inhibition [2] | IC50 [2, 8] [nM] | voltage dependence of the effect ([2]; channel activity at different membrane potentials (Fig. 10 B)) | IC50 [4] [nM] | inhibition of KATP channel activity ([1]; 5 μM, during channel rundown) | effect on PIP2-dependent gating of KACh channel [6] | open time constant (one open state) [7] [ms] | IC50 ([2]; K 1/2 for inhibition, pipette solution 70 mM K+, n = 3) [nM] | IC50 ([2]; K 1/2 for inhibition, pipette solution 140 mM K+, n = 3) [nM] | IC50 ([2]; K 1/2 for inhibition, pipette solution 210 mM K+, n = 3) [nM] | increase in channel activity on further addition of 4 mM ATP ([4]; βγ-activated channels exposed to 2 μM fatty acid first, n = 5) [fold] | Compound | effect on ATP-induced changes in GIRK1/4 channel kinetics [3] | effect on K1 channel ([5]; 2 or 5 μM AA, ATP-activated, n = 3 each, listed as AA) | influence on K1 channel kinetics ([5]; linoleic acid 2 μM (n = 3), cytosolic fraction 5 mg protein/ml (n = 2), lipid fraction (n = 2)) |
| --- | --- | --- | --- | --- | --- | --- | --- | --- | --- | --- | --- | --- | --- | --- | --- | --- | --- | --- | --- |
| ineffective | quick inhibition | 62 ± 12 | 1.0 ± 0.1 | did not inhibit | ~2 | 1700 ± 200 | voltage-insensitive | 1500 | – | – | – | – | – | – | – | CCCCC/C=C\C/C=C\C/C=C\C/C=C\CCCC(=O)O [Arachidonic acid [20:4 (n-6)], Arachidonic acid] | blocked | no effect | – |
| – | – | – | – | did not inhibit | ~2 | 1200 ± 200 | – | – | near maximal inhibition | inhibited | 1.0 ± 0.1 | 1600 ± 400 | 1500 ± 300 | 1700 ± 400 | 1.3 ± 0.1 | CCCCC/C=C\C/C=C\CCCCCCCC(=O)O [Linoleic acid [18:2 (n-6)], Linoleic acid] | – | – | failed to significantly influence |
